For data set [1], the system named is Mycobacterium tuberculosis. The data set is described as follows: Antimycobacterial activity against Mycobacterium tuberculosis H37Rv after 45 days. It is filed as functional. A digest of the protocol:
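Canetti proportion method. Compound in DMSO is added to Löwenstein–Jensen egg medium before coagulation (30 min, 85 °C), tested at three levels plus a lower one where needed. Tubes are inoculated with H37Rv at 10⁵ cells/ml and incubated 45 days at 37 °C. Colony counts versus drug-free control give percentage inhibition.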

A further data set has as its system HEK-293T. The data set is described as follows: Cytotoxicity against human HEK293T cells after 72 hrs by MTT assay. Format: cell-based. The procedure, abridged: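 293T cells in RPMI-1640 with 10% heat-inactivated FCS and 2 mM L-glutamine, 37 °C, 5% CO2. Cells seeded at 3.5 × 10⁵ cells/ml, grown 24 h, then exposed 72 h to DMSO-diluted compounds (final solvent ≤0.5%), ≥8 wells per concentration. MTT added 4 h, formazan dissolved in 5% HCOOH/2-propanol, absorbance read at 580 nm. IC50 obtained by sigmoidal nonlinear regression against untreated control.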

A short description of data set [2]: Selectivity index, ratio of IC50 for human HEK293T cells to MIC for Mycobacterium tuberculosis H37Rv. Format: functional, HEK-293T.
Data set [3] in a line: Solubility of the compound in deionized water. It is filed as physicochemical.
For the next data set, the system named is Bacillus subtilis. Description: Antibacterial activity against Bacillus subtilis ATCC 6633 at 50 mg/ml after 24 hrs by agar diffusion test. It is filed as functional. A digest of the protocol:
(§1)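 Agar diffusion: wells in agar filled with […] DMSO solution of compound at various concentrations; diameter of clear zone around application point measured. Bacteria grown 24 h at 37 °C on nutrient agar. Compounds first screened at 50 mg/ml; those active then tested at lower concentrations. Bracketed value = lowest concentration (mg/ml) giving zone >11 mm, reported only if activity retained at ≤1.25 mg/ml.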

A further data set deals with Bacillus. The data set is described as follows: Antibacterial activity against Bacillus idosus B 241 at 50 mg/ml after 24 hrs by agar diffusion test. Format: functional. The following applies: for zone of inhibition at 50000 µg/mL: B 241, 24 h, read-out: DIZ. The procedure, abridged:
as §1

A further data set concerns Priestia megaterium. The data set is described as follows: Antibacterial activity against Bacillus megaterium NRRL 1353895 at 50 mg/ml after 24 hrs by agar diffusion test. The note with it: for zone of inhibition at 50000 µg/mL: NRRL 1353895, 24 h, read-out: DIZ. Format: functional. A digest of the protocol:
as §1

Another data set concerns Bacillus mycoides. The data set is described as follows: Antibacterial activity against Bacillus mycoides DSMZ 274 at 50 mg/ml after 24 hrs by agar diffusion test. It is filed as functional. The note with it: for zone of inhibition at 50000 µg/mL: DSMZ 274, 24 h, read-out: DIZ. The procedure, abridged: as §1
The subject of a further data set is Bacillus cereus. The data set is described as follows: Antibacterial activity against Bacillus cereus ATCC 11778 at 50 mg/ml after 24 hrs by agar diffusion test. Format: functional. The note with it: for zone of inhibition at 50000 µg/mL: ATCC 11778, 24 h, read-out: DIZ. The procedure, abridged: as §1
In another data set the test system is Acinetobacter johnsonii. Description: Antibacterial activity against Acinetobacter johnsonii ATCC 17909 at 50 mg/ml after 24 hrs by agar diffusion test. The following applies: for zone of inhibition at 50000 µg/mL: ATCC 17909, 24 h, read-out: DIZ. It is filed as functional. A digest of the protocol: as §1
A further data set deals with Staphylococcus aureus. The data set is described as follows: Antibacterial activity against Staphylococcus aureus NRRL B 313 at 50 mg/ml after 24 hrs by agar diffusion test. It is filed as functional. The following applies: for zone of inhibition at 50000 µg/mL: NRRL B 313, 24 h, read-out: DIZ. A digest of the protocol: (§2)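 Agar diffusion: bacteria grown 24 h at 37 °C on nutrient agar. Wells in the agar are filled with […] of compound solution in DMSO at various concentrations. The diameter of the clear zone around the application point is measured. Bracketed values give the lowest concentration (mg/ml) that produces a zone >11 mm. A first screen is run at 50 mg/ml.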

Data set [4] concerns Micrococcus luteus. Description: Antibacterial activity against Sarcina lutea ATCC 9341 at 50 mg/ml after 24 hrs by agar diffusion test. Format: functional. The note with it: for zone of inhibition at 50000 µg/mL: ATCC 9341, 24 h, read-out: DIZ. The procedure, abridged:
as §2

Data set [5] has as its system Micrococcus luteus. The data set is described as follows: Antibacterial activity against Micrococcus luteus ATCC 9631 at 50 mg/ml after 24 hrs by agar diffusion test. Format: functional. The note with it: for zone of inhibition at 50000 µg/mL: ATCC 9631, 24 h, read-out: DIZ. A digest of the protocol: as §1
The next data set concerns Escherichia coli. Description: Antibacterial activity against Escherichia coli ATCC 8739 at 50 mg/ml after 24 hrs by agar diffusion test. Format: functional. The procedure, abridged: as §1
For another data set, the system named is Candida tropicalis. The data set is described as follows: Antifungal activity against Candida tropicalis ATCC 20336 at 50 mg/ml after 72 hrs by agar diffusion test. It is filed as functional. The note with it: for zone of inhibition at 50000 µg/mL: ATCC 20336, 72 h, read-out: DIZ. A digest of the protocol: (§3)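 Agar diffusion: yeasts grown on yeast peptone dextrose agar and fungi on potato dextrose agar. Wells are filled with […] of compound solution in DMSO at various concentrations, and the clear-zone diameter is measured. Bracketed values give the lowest concentration (mg/ml) that produces a zone >11 mm. A first screen is run at 50 mg/ml.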

A further data set has as its system Saccharomyces cerevisiae. The data set is described as follows: Antifungal activity against Saccharomyces cerevisiae ATCC 9763 at 50 mg/ml after 72 hrs by agar diffusion test. Format: functional. The note with it: for zone of inhibition at 50000 µg/mL: ATCC 9763, 72 h, read-out: DIZ. The procedure, abridged:
as §3

A further data set relates to Penicillium chrysogenum. Description: Antifungal activity against Penicillium chrysogenum CECT 2802 at 50 mg/ml after 72 hrs by agar diffusion test. It is filed as functional. A digest of the protocol: as §3
Data set [6] deals with Mycobacterium tuberculosis. The data set is described as follows: Ratio of ethambutol dihydrochloride MIC to compound MIC for Mycobacterium tuberculosis H37Rv. It is filed as functional.

Molecules are shown by their SMILES. pIC50: −log10 of the molar value. In brackets after ≈: the same amount, converted by molar mass. Activity calls are given as the source filed them. The rule behind the calls is not given here.

`CC[C@H](CO)NC(=O)c1ccc(N(C)C)cc1` came in with a minimal inhibitory concentration (MIC) in data set [1] of 8.46 µM (≈ 2 µg/mL). Further, in the data set on HEK-293T, the pIC50 is 3.76. In addition, in data set [2], the “Selectivity Index” value is listed as 20.5. The molecule further registered a solubility in data set [3] of 1500 µg/mL (≈ 6.35 mM). Besides, the “diameter of the inhibition zone (DIZ)” value in the data set on Bacillus subtilis, in the data set on Bacillus, in the data set with Priestia megaterium, in the data set on Bacillus mycoides, with Bacillus cereus and in the data set on Acinetobacter johnsonii was “inactive” throughout. Also, the “diameter of the inhibition zone (DIZ)” value in the data set on Staphylococcus aureus, with Micrococcus luteus [4], in the data set with Micrococcus luteus [5], with Escherichia coli, with Candida tropicalis and with Saccharomyces cerevisiae was “inactive” each time. Moreover, in the data set on Penicillium chrysogenum, the “diameter of the inhibition zone (DIZ)” value is “inactive”.

In [1], `CC[C@H](CO)NC(=O)c1ccccc1C(=O)N[C@H](CC)CO` gave a minimal inhibitory concentration (MIC) of 0.65 µM (≈ 0.2 µg/mL). The molecule further gave a pIC50 in the data set with HEK-293T of 3.61. The “Selectivity Index” value in [2] worked out at 375.4. The solubility in data set [3] amounted to 46000 µg/mL (≈ 149 mM). Further, in data set [6], the Ratio was 5. The “diameter of the inhibition zone (DIZ)” value with Bacillus subtilis, in the data set with Bacillus, in the data set with Priestia megaterium, in the data set with Bacillus mycoides, with Bacillus cereus and in the data set on Acinetobacter johnsonii was “inactive” each time. Besides, the “diameter of the inhibition zone (DIZ)” value with Staphylococcus aureus, in the data set with Micrococcus luteus [4], in the data set with Micrococcus luteus [5], in the data set on Escherichia coli, in the data set with Candida tropicalis and in the data set with Saccharomyces cerevisiae was “inactive” throughout. Also, the “diameter of the inhibition zone (DIZ)” value in the data set on Penicillium chrysogenum is “inactive”.

In [1], `CC[C@H](CO)NP(=O)(c1ccccc1)c1ccccc1` had a minimum inhibitory concentration (MIC) of 0.69 µM (≈ 0.2 µg/mL). The molecule further had a negative logarithm of the IC50 (pIC50) in the data set on HEK-293T of 3.81. Also, in [2], the “Selectivity Index” value is reported as 224.6. Also, the solubility in data set [3] is less than 1000 µg/mL. The Ratio in data set [6] came to 5. In addition, the zone of inhibition at 50000 µg/mL in the data set on Bacillus subtilis (ATCC 6633, 24 h, read-out: DIZ) is 18 mm; with Bacillus it was 15 mm; in the data set on Priestia megaterium, 16 mm; in the data set on Bacillus mycoides it was 15 mm; in the data set with Bacillus cereus it was 15 mm; in the data set on Acinetobacter johnsonii it was 17 mm. Further, the zone of inhibition at 50000 µg/mL with Staphylococcus aureus is 18 mm; in the data set on Micrococcus luteus [4], 18 mm; with Micrococcus luteus [5], 15 mm; in the data set on Candida tropicalis, 22 mm; with Saccharomyces cerevisiae, 16 mm. For the same molecule, in the data set on Escherichia coli, the “diameter of the inhibition zone (DIZ)” value was “inactive”.

In data set [1], `CCNC(=O)N[C@H](CC)CO` showed an MIC of 1.25 µM (≈ 0.2 µg/mL). The pIC50 in the data set on HEK-293T is 3.94. In addition, the “Selectivity Index” value in [2] was found to be 91.2. The same molecule displayed a solubility in [3] of 215000 µg/mL (≈ 1340 mM). The Ratio in [6] is 5. Also, the “diameter of the inhibition zone (DIZ)” value with Bacillus subtilis, with Bacillus, with Priestia megaterium, in the data set with Bacillus mycoides, in the data set on Bacillus cereus and in the data set on Acinetobacter johnsonii was “inactive” in each case. Also, the “diameter of the inhibition zone (DIZ)” value in the data set on Staphylococcus aureus, with Micrococcus luteus [4], in the data set on Micrococcus luteus [5], in the data set with Escherichia coli, in the data set with Candida tropicalis and in the data set with Saccharomyces cerevisiae was “inactive” each time. In addition, the “diameter of the inhibition zone (DIZ)” value with Penicillium chrysogenum is “inactive”.

In the case of `CC[C@H](CO)NC(=O)c1ccccc1O`, the lowest concentration to inhibit growth in [1] (MIC) was 0.96 µM (≈ 0.201 µg/mL). The same molecule showed a pIC50 in the data set on HEK-293T of 3.59. The “Selectivity Index” value in data set [2] came to 267.7. For the same molecule, the solubility in data set [3] turned out to be 2000 µg/mL (≈ 9.56 mM). Besides, the Ratio in [6] worked out at 5. Also, the “diameter of the inhibition zone (DIZ)” value in the data set on Bacillus subtilis, in the data set on Escherichia coli and in the data set with Penicillium chrysogenum was “inactive” each time. Besides, the zone of inhibition at 50000 µg/mL in the data set on Bacillus was determined as 11 mm; in the data set with Priestia megaterium, 13 mm; in the data set with Bacillus mycoides, 12 mm; in the data set on Bacillus cereus it was 11 mm; with Acinetobacter johnsonii, 13 mm; in the data set with Staphylococcus aureus, 11 mm. Further, the zone of inhibition at 50000 µg/mL with Micrococcus luteus [4] is 13 mm; in the data set on Micrococcus luteus [5], 11 mm; in the data set on Candida tropicalis it was 13 mm; in the data set on Saccharomyces cerevisiae it was 15 mm.

Consider `CC[C@H](CO)N1Cc2ccccc2C1=O`, for which the minimal inhibitory concentration (MIC) in data set [1] stood at 0.97 µM (≈ 0.199 µg/mL). In the data set on HEK-293T, this molecule gave a negative logarithm of the IC50 (pIC50) of 4.05. The “Selectivity Index” value in data set [2] was 91.8. In [3], the solubility was determined as 1000 µg/mL (≈ 4.87 mM). Moreover, the Ratio in data set [6] stood at 5. The “diameter of the inhibition zone (DIZ)” value in the data set with Bacillus subtilis, in the data set on Bacillus, in the data set with Priestia megaterium, with Bacillus mycoides, with Bacillus cereus and with Acinetobacter johnsonii was “inactive” each time. Further, the “diameter of the inhibition zone (DIZ)” value in the data set on Staphylococcus aureus, with Micrococcus luteus [4], in the data set on Micrococcus luteus [5], in the data set with Escherichia coli, in the data set with Candida tropicalis and in the data set with Saccharomyces cerevisiae was “inactive” each time. Moreover, the “diameter of the inhibition zone (DIZ)” value in the data set with Penicillium chrysogenum was “inactive”.

(Values after ChEMBL document CHEMBL1932986, “Synthesis and in vitro antimycobacterial activity of compounds derived from (R)- and (S)-2-amino-1-butanol - The crucial role of the configuration” (Eur J Med Chem, 2012).)
